This is one part of a sample in which hits are shown more often than they occur.
bCat KO growth: primary screen for growth suppressors in beta-catenin knockout HCT116 cells (colon tumor, human) | AID 818, 2007 | 1.5% of 140,000 active | viability, % at 10 µM | HCT116 beta-catenin knockout viability, CellTiter-Glo, 60 h; hits give low values;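 active = viability at or under a set limit, the compound median less 4 SD, cut at about 6% in these data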;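 also: 0% = Hyamine 1622 control at 20 µM and 100% = untreated cell control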
HUVEC inhibit: inhibitors of HUVEC proliferation, primary screen, cell-based, 384-well; CellTiter-Glo luminescence, 72 h; hits give low values; viability, % at 10 µM (by protocol); 1.1% of 86,000 active;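 active = viability at or below 30%; inactive = viability above 30%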;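 also: 100% = median luminescence of DMSO-only cell control wells on each plate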
Lung fibro prol: antiproliferative effect on LL 47 fibroblasts – human, LL 47 cells, CellTiter-Glo luminescence, primary screen. LL 47 human lung fibroblast viability, ATP luminescence; hits give low values. viability, % at 10 µM. 1.1% of 85,000 active;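 active = viability at or below 50% in the single dose screen; inactive = viability above 50%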;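 also: compound exposure lasted 72 h before the ATP readout; 100% = median luminescence of untreated cell-only wells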
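Material: human LL 47 lung fibroblast cells; quantity: 1,150 cells/well; medium: IMEM plus 15% FBS; doses: 0.1% DMSO in all compound wells; timing: overnight attachment after seeding, then 72 h compound exposure at 37 °C; detection: CellTiter-Glo luminescence; measure: % viability of median cell-only signal; controls: cell-only wells, no compound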
Phagocyt inh: inhibitors of macrophage phagocytosis, primary screen, imaging, J774A.1 cells, IgG beads; 0.07% of 110,000 active; AID 1029, 2008; inhibition, % at 5 µM; J774A.1 macrophage IgG-bead phagocytosis;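 active = inhibition above the mean of the plate negative controls plus 5 SD, cut at about 13% in these data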;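 also: phagocytic index as fraction of beads internalized from green versus red external bead signal; plate controls were DMSO negative control for no effect and cytochalasin-D positive control for full effect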
HCT116 PTEN-null: growth suppression of PTEN-null HCT116, primary screen, cell-based, CellTiter-Glo; 1.2% of 140,000 active; viability, % at 10 µM; HCT116 PTEN-null viability, 60 h; hits give low values; AID 827, 2007;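 active = viability at or below a set limit, 4 SD under the median of all tested compounds, cut at about 3.7% in these data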;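 also: PTEN knockout HCT116 line with beta catenin targeted HCT116 as companion control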
H69AR growth 86K: proliferation blockers of H69AR lung cancer cells, primary screen, cell-based, human, 86K library; H69AR lung tumor viability, ATP luminescence, 72 h; hits give low values; viability, % at 10 µM; 6% of 85,000 active; AID 598, 2007;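 active = viability at or below 40%; inactive = viability above 40%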;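 also: multidrug resistant small cell line overexpressing MRP-1 efflux transporter; 100% = mean luminescence of untreated control wells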
* marks the source's active call; other numbers are inactive results; nt = no result given.

SMILES	bCat KO growth	HUVEC inhibit	Lung fibro prol	Phagocyt inh	HCT116 PTEN-null	H69AR growth 86K
O=C(Oc1cccc2cccnc12)c1ccco1	3.0*	64.3	5.2*	nt	1.8*	1.5*
CCCNC(=O)C1CCN(S(=O)(=O)c2c(C)noc2/C=C\c2ccc(OC)cc2)CC1	87.1	73.5	91.0	nt	96.0	90.3
CN1CCN(c2cc(N3CCc4ccccc4C3)c(F)cc2[N+](=O)[O-])CC1	6.5	nt	nt	-13.0	5.4	nt
O=C(CCCSc1nc(-c2ccco2)cc(C(F)(F)F)n1)Nc1ccc2c(c1)OCO2	93.7	76.8	101.7	-1.2	89.5	82.5
Cc1ccc(NC(=O)c2ccc(Nc3c([N+](=O)[O-])cc([N+](=O)[O-])cc3[N+](=O)[O-])cc2)cc1	4.5*	nt	nt	0.9	2.3*	nt
CN(C)C(=O)c1ccc2c(c1[N+](=O)[O-])C(=O)c1ccccc1C2=O	2.0*	nt	nt	-17.6	1.7*	nt
COc1ccc(-c2[nH]c(-c3ccc(F)cc3)nc2SCC(=O)NCc2ccco2)cc1OC	87.2	83.3	95.9	-0.3	97.1	39.5*
O=C(COc1ccccc1)Nc1nnc(-c2ccc3c(c2)CCCC3)o1	102.5	91.3	98.5	-0.7	107.6	76.0
CCOC(=O)c1cnc(SCc2nc(N)nc(Nc3ccc(F)cc3)n2)nc1N	51.4	99.3	90.7	0.8	45.1	36.5*
Cc1cc(NC(c2cccnc2)c2ccc3cccnc3c2O)no1 (centres undefined)	4.3*	57.2	3.9*	-0.1	5.2	30.6*
COc1ccc(NC(=O)/C(=C\c2ccc3c(c2)OCO3)NC(C)=O)cc1	98.1	nt	nt	5.8	106.2	nt
CN(C)C(=S)Nc1ccc2ccccc2c1	95.2	nt	nt	6.1	96.4	nt
CCOC(=O)c1cnc(-n2nc(C)cc2C)nc1Nc1ccc(N(C)C)cc1	9.8	56.3	30.0*	nt	10.2	3.0*
Oc1c(CN2CCOCC2)cc(COCc2ccccc2)c2cccnc12	3.7*	nt	nt	-3.7	2.8*	nt
Cc1c(C(=O)Nc2cnccn2)oc2ccccc12	45.6	80.3	83.5	-1.5	41.5	38.0*
CCNC(=S)N/N=C/c1cn(Cc2ccc(F)cc2)c2ccccc12	96.1	nt	nt	-13.5	102.0	nt
O=C(OCn1ncc(Br)c(Br)c1=O)c1ccccc1Cl	1.5*	2.6*	2.7*	-0.8	2.0*	1.2*
O=C(CSc1ncnc2c1nnn2-c1ccc(F)cc1)N1CCN(c2ccccc2)CC1	nt	89.4	98.5	nt	nt	27.4*
CC1=CC(C)(C)Nc2ccc(OC(=O)CCN3C(=O)c4ccccc4C3=O)cc21	1.2*	nt	nt	-10.2	1.5*	nt
Cn1c(C(C#N)C(=O)c2ccco2)nc2ccccc21 (centres undefined)	74.4	89.4	79.9	-0.7	73.3	32.6*
CN(C)C(=O)c1c2c(nc3ccccc13)-c1ccccc1CC2	87.9	nt	nt	-0.1	88.6	nt
O=C(OCn1ncc(Br)c(Br)c1=O)c1ccc(F)cc1	0.8*	2.3*	1.9*	-0.5	0.6*	1.8*
O=C(NC(c1ccccc1)c1c(O)ccc2ccccc12)c1ccccc1Cl (centres undefined)	81.6	nt	nt	nt	86.7	nt
Nc1c(S(=O)(=O)c2cccs2)c2nc3ccccc3nc2n1/N=C/c1cccc(O)c1	2.7*	4.9*	56.0	0.7	2.2*	4.0*
COc1cccc(Oc2cn[nH]c2-c2ccc(OC)cc2O)c1	94.0	50.9	94.1	0.0	88.0	8.1*
SMILES	bCat KO growth	HUVEC inhibit	Lung fibro prol	Phagocyt inh	HCT116 PTEN-null	H69AR growth 86K
Cc1onc(-c2c(F)cccc2Cl)c1C(=O)Nc1sc2c(c1C(N)=O)CCC2	22.8	69.8	76.3	-0.6	15.5	15.9*
O=[N+]([O-])c1cccnc1-n1cnc2ccccc21	88.3	nt	nt	-2.2	86.3	nt
CC(/C=C(\NC(=O)c1ccccc1)C(=O)N=Nc1c(O)[nH]c2ccc(C)cc12)=C\c1ccccc1	56.9	nt	nt	-0.7	48.8	nt
O=C(CCSc1nc(-c2ccco2)cc(C(F)(F)F)n1)NCCc1ccccc1	92.0	98.0	97.5	-1.8	101.2	55.2
Cc1c(Cl)cccc1NC(=S)NNc1ncc(C(F)(F)F)cc1Cl	68.8	50.4	96.1	-0.2	68.3	16.2*
C#CCn1c(=NC(=O)c2ccc(S(=O)(=O)N3CCc4ccccc4C3)cc2)sc2cc(S(N)(=O)=O)ccc21	1.4*	nt	nt	1.7	1.5*	nt
O=C(Nc1cccc(S(=O)(=O)N2CCCCC2)c1)c1ccc2c(=O)n3c(nc2c1)CCCCC3	17.4	nt	nt	8.1	20.5	nt
COc1cccc(Oc2cn[nH]c2-c2ccc(O)cc2O)c1	93.9	83.8	87.1	-0.9	92.5	73.2
COc1ccc(N2C(=O)CC(Sc3nc(C)cc(C)c3C#N)C2=O)cc1 (centres undefined)	84.0	84.6	103.7	nt	84.8	79.4
O=C(O)/C=C/c1ccc2c(-c3ccccc3)onc2c1	107.6	nt	nt	-3.7	106.8	nt
CCc1ccc(N2C(=O)CC(NNc3nc4ccccc4s3)C2=O)cc1 (centres undefined)	92.4	nt	nt	-0.8	81.4	nt
CCSc1nc2ccc(N3C(=O)C4C5C=CC(C5)C4C3=O)cc2s1 (centres undefined)	77.3	nt	nt	-6.5	85.9	nt
O=C(CSc1nc2[nH]ncc2c(=O)n1-c1ccccc1)c1ccc2c(c1)OCCO2	71.9	55.5	89.4	2.4	71.1	16.8*
Cc1ccccc1-c1nc(CN2CCC(C(=O)NC3CCN(Cc4ccccc4)CC3)CC2)c(C)o1	nt	9.9*	57.5	nt	nt	22.5*
O=C(CCCc1nc(-c2ccccc2Cl)no1)NCc1cccnc1	106.8	94.7	98.8	-0.1	99.2	39.0*
CC(CCc1ccccc1)NC(=O)N1CCOCC1 (centres undefined)	97.2	nt	nt	nt	104.4	nt
Nc1ncc2c(n1)CC(c1ccco1)CC2=O (centres undefined)	92.8	96.5	103.4	0.4	94.9	89.5
Cc1ccc(C(C(=O)Nc2ccc3c(c2)OCO3)N(C)C(=O)Cc2c[nH]c3ccccc23)cc1 (centres undefined)	70.7	nt	nt	-1.4	66.5	nt
COc1cc2c(cc1OC)C(c1ccc(-c3cc(Cl)ccc3Cl)o1)=NCC2	6.7	76.8	84.5	-1.4	3.3*	55.9
Cc1cc(C)n(C(=O)CNc2ccc(C)c(C)c2)n1	0.9*	102.8	105.2	nt	1.4*	103.5
COC(=O)c1cc(OC)c(OC)cc1NC(=O)c1cc(C)on1	nt	93.4	96.7	nt	nt	64.3
NC(=O)c1c(NC(=O)CSc2nnc(-c3ccccc3)n2CC2CCCO2)sc2c1CCC2 (centres undefined)	86.2	94.7	95.6	nt	96.1	32.9*
Cc1noc(C)c1S(=O)(=O)N1CCC(C(=O)N2CCN(c3ccccc3Cl)CC2)CC1	65.3	98.2	102.4	0.0	79.4	8.4*
Cc1ccc(NC(=O)NCc2ccc3c(c2)OCO3)cc1	95.8	96.5	105.5	nt	101.0	96.5
C=CCn1c(SCC(=O)Nc2ccc(C(=O)OC(C)C)cc2)nnc1-c1cccs1	96.4	39.3	30.1*	5.0	74.2	24.9*
CN(C)CCNC(=O)/C(=C/c1ccc(-c2cccc([N+](=O)[O-])c2)o1)NC(=O)c1ccccc1	38.7	nt	nt	-1.0	28.6	nt
Cc1cc(Br)ccc1OCCCCN1CCC(C)CC1	44.6	nt	nt	-2.8	53.4	nt

Screening data (PubChem BioAssay)
